From paper PMC3608840 (Journal of biomolecular screening, 2012)

Legend:
[1] = molecular target: T1, mPAP (Mus musculus, UniProt Q8CE08); test: 5′-AMP hydrolysis; format: biochemical; conditions: for Normalized inhibition of mPAP, 5′-AMP hydrolysis (in words): compound at 100 μM
T1 sequence (Q8CE08 32-381): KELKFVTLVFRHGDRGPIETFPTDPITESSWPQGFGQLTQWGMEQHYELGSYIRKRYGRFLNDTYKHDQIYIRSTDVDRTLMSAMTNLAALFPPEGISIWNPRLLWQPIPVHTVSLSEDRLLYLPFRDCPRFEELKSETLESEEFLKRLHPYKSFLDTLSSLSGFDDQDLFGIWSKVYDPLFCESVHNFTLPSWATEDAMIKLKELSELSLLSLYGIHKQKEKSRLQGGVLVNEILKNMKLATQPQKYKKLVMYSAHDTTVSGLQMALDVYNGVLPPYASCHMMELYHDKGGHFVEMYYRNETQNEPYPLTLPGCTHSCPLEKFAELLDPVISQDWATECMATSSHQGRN

[2] = molecular target: T2, hPAP (Homo sapiens, UniProt P15309); test: 5′-AMP hydrolysis; format: biochemical
T2 sequence (P15309 33-386): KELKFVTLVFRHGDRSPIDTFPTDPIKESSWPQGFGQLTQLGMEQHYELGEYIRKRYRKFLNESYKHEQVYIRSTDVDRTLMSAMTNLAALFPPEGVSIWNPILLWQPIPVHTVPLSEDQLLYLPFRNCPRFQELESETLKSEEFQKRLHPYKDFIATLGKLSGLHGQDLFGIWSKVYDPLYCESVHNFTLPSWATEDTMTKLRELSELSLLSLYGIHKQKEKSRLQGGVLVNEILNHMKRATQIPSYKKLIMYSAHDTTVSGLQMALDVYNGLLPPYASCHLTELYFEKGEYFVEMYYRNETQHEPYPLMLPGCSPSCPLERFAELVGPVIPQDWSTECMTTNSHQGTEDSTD

[3] = tested on: pAP; test: Fluorogenic; format: biochemical, potato
Method in brief: (§1)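 Bovine ALP (5 pM final; 50 mM Tris-HCl pH 8.0) or potato acid phosphatase (1.5 nM final; 50 mM sodium acetate pH 5.3), each buffer with 0.01% Tween-20, or human PTP-1B. 12-point in-plate compound series, 15 min room-temperature preincubation with enzyme, then 100 μM DiFMUP final. Fluorescence (ex 340/em 450 nm) read each min for 3 min. Change normalized to enzyme and no-enzyme controls, sigmoidal dose-response fit.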

[4] = molecular target: T2, hPAP; test: Fluorogenic; format: biochemical
[5] = tested on: ALP; test: Fluorogenic; format: biochemical, bovine; conditions: for ALP Fluorogenic Assay IC50: DiFMUP substrate, pH 8.0
Method in brief: as §1

[6] = tested on: equilibrative nucleoside transporter 1 (ENT1); conditions: cited from earlier work
[7] = molecular target: T1, mPAP; test: Fluorogenic; format: biochemical
[8] = tested on: ALP; test: 5′-AMP hydrolysis; format: biochemical, bovine; conditions: for ALP 5′-AMP Hydrolysis IC50: 100 μM AMP
[9] = tested on: transmembrane PAP; test: Cell-based calcium mobilization assay of AMP hydrolysis by transmembrane PAP; conditions: HEK293 cells expressing hA2B + Gαq-s5 + transmembrane PAP, 1 mM AMP
[10] = molecular target: T3, A2B adenosine receptor (Homo sapiens, UniProt P29275); test: A2B receptor activation by adenosine in calcium mobilization assay; format: cell-based; conditions: BABPA 5 μM, pCPT-cAMP 100 μM; 1 mM adenosine as ligand
T3 sequence (P29275 1-332): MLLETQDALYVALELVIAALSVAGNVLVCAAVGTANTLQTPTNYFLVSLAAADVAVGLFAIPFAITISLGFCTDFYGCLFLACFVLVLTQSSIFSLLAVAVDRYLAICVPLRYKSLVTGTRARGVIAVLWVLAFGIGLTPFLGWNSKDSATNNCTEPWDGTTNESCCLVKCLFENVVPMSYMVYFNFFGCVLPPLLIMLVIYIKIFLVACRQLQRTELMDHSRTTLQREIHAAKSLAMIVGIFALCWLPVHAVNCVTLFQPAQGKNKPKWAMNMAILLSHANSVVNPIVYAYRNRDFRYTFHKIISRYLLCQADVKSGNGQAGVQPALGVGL

[11] = molecular target: T4, PTP (Homo sapiens, UniProt P18031); test: Fluorogenic assay, Protein Tyrosine Phosphatase-1B; format: biochemical; conditions: data not shown
T4 sequence (P18031 1-435): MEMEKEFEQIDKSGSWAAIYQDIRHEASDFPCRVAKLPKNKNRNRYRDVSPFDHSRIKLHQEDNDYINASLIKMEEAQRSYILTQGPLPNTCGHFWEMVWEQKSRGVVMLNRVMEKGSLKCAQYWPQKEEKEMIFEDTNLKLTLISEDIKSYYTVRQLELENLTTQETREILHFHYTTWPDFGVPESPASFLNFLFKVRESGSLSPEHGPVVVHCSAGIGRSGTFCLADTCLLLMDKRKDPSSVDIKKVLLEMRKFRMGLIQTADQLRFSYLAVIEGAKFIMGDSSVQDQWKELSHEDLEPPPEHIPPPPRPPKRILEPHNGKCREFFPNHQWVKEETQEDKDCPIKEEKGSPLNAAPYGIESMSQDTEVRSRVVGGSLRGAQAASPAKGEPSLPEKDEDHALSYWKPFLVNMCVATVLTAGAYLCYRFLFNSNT
Method in brief: as §1

[12] = tested on: PAP; conditions: cited from earlier work
[13] = tested on: HEK293 cells; test: Cell killing in the cell-based calcium mobilization assay
[14] = read-out: hPAP 5′-AMP Hydrolysis IC50, 400 μM AMP, pH 7.0
[15] = read-out: hPAP Fluorogenic Assay IC50, DiFMUP substrate, pH 7.0

Nc1ncnc2c1nc(Sc1ccc(Cl)cc1)n2C1OC2COP(=O)(O)O[C@H]2C1O (stereo in doubt) [compound 21, 8-(4-Chlorophenylthio)-cAMP sodium]
IC50 ([1]; read-out: mPAP 5′-AMP Hydrolysis IC50, 1 mM AMP, pH 7.0): 20.2 µM
IC50 [2, 14]: 5.66 µM
Inhibition of pAP, fluorogenic substrate (in words) [3]: Neither pCPT-cAMP nor pCPT-cGMP inhibited
pAP Fluorogenic Assay IC50 ([3]; DiFMUP substrate, pH 5.3): Inactive
IC50 [4, 15]: 39.8 µM
Inhibition of ALP, fluorogenic substrate (in words) [5]: Neither pCPT-cAMP nor pCPT-cGMP inhibited
ALP Fluorogenic Assay IC50 [5]: Inactive
Block of ENT1 (in words) [6]: blocked
IC50 ([7]; read-out: mPAP Fluorogenic Assay IC50, DiFMUP substrate, pH 7.0): 35.5 µM
ALP 5′-AMP Hydrolysis IC50 [8]: Inactive
Inhibition of hydrolysis of AMP to adenosine by transmembrane PAP (in words) [9]: dose-dependently inhibited
Block of A2B receptor activation by adenosine (in words) [10]: did not block
Inhibition of PTP, fluorogenic substrate (in words) [11]: Neither pCPT-cAMP nor pCPT-cGMP inhibited

O=P(O)(O)C(NCc1ccccc1)c1ccccc1 (stereo not drawn) [BABPA, α-Benzylaminobenzylphosphonic acid]
IC50 ([4]; read-out: IC50 hPAP, fluorogenic assay, positive control, DiFMUP substrate): 0.00497 µM
IC50 ([7]; read-out: IC50 mPAP, fluorogenic assay, positive control, DiFMUP substrate): 0.0206 µM
Inhibition of PAP (potency in words) [12]: low nanomolar range
Inhibition of hydrolysis of AMP to adenosine by transmembrane PAP (in words) [9]: dose-dependently inhibited
Block of A2B receptor activation by adenosine (in words) [10]: did not block

CCCOc1ccc2ccccc2c1/C=C/c1nc(O)c([N+](=O)[O-])c(=O)[nH]1 [Compound 49, 6-hydroxy-5-nitro-2-[(E)-2-(2-propoxy-naphthalen-1-yl)-vinyl]-3H-pyrimidin-4-one]
IC50 [1]: 42.9 µM
IC50 [2]: 2.9 µM
Inhibition of ALP, 5′-AMP hydrolysis (in words) ([8]; compound at 100 μM): did not inhibit

O=C([O-])[C@H](O)[C@@H](O)C(=O)[O-].[Na+].[Na+] [L-(+)-tartrate]
Inhibition of mPAP, 5′-AMP hydrolysis (in words) ([1]; 10 mM): inhibited
Inhibition of hPAP, 5′-AMP hydrolysis (in words) ([2]; 10 mM): inhibited
Inhibition of ALP, 5′-AMP hydrolysis (in words) ([8]; 10 mM): did not inhibit

O=C(O)c1nn(Cc2ccc(Cl)cc2Cl)c2ccccc12 [compound 9, Lonidamine]
IC50 [1]: 31.1 µM
IC50 [2]: 15.5 µM
Cell killing (in words) [13]: killed the cells
pAP Fluorogenic Assay IC50 ([3]; DiFMUP substrate, pH 5.3): Inactive
IC50 [4]: 50.1 µM
ALP Fluorogenic Assay IC50 [5]: Inactive
mPAP Fluorogenic Assay IC50 ([7]; DiFMUP substrate, pH 7.0): Inactive
ALP 5′-AMP Hydrolysis IC50 [8]: Inactive

COc1ccc2c(c1)c(CC(=O)O)c(C)n2Cc1ccc(Cl)cc1 [compound 17, 1-(4-Chlorobenzyl)-5-methoxy-2-methylindole-3-acetic acid]
mPAP 5′-AMP Hydrolysis IC50 ([1]; 1 mM AMP, pH 7.0): Inactive
Normalized inhibition of mPAP, 5′-AMP hydrolysis (in words) [1]: did not inhibit
IC50 [2, 14]: 46.3 µM
pAP Fluorogenic Assay IC50 ([3]; DiFMUP substrate, pH 5.3): Inactive
IC50 [4, 15]: 39.8 µM
ALP Fluorogenic Assay IC50 [5]: Inactive
mPAP Fluorogenic Assay IC50 ([7]; DiFMUP substrate, pH 7.0): Inactive
ALP 5′-AMP Hydrolysis IC50 [8]: Inactive

Clc1ccc(C(c2ccc(Cl)cc2)n2cc[n+](CC(OCc3ccc(Cl)cc3Cl)c3ccc(Cl)cc3Cl)c2)cc1 (stereo not drawn) [compound 29, Calmidazolium chloride]
IC50 [1]: 11.6 µM
IC50 [2]: 1.48 µM
Cell killing (in words) [13]: killed the cells
pAP Fluorogenic Assay IC50 ([3]; DiFMUP substrate, pH 5.3): Inactive
IC50 [4]: 44.7 µM
ALP Fluorogenic Assay IC50 [5]: Inactive
IC50 [7]: 39.8 µM
ALP 5′-AMP Hydrolysis IC50 [8]: Inactive

O=c1c(O)c(-c2ccc(O)c(O)c2)oc2cc(O)cc(O)c12 [compound 70, Quercetin]
mPAP 5′-AMP Hydrolysis IC50 ([1]; 1 mM AMP, pH 7.0): Inactive
Normalized inhibition of mPAP, 5′-AMP hydrolysis (in words) [1]: did not inhibit
hPAP 5′-AMP Hydrolysis IC50 ([2]; 400 μM AMP, pH 7.0): Inactive
pAP Fluorogenic Assay IC50 ([3]; DiFMUP substrate, pH 5.3): Inactive
IC50 [4]: 31.6 µM
ALP Fluorogenic Assay IC50 [5]: Inactive
mPAP Fluorogenic Assay IC50 ([7]; DiFMUP substrate, pH 7.0): Inactive
ALP 5′-AMP Hydrolysis IC50 [8]: Inactive

CCn1cc(C(=O)O)c(=O)c2ccc(C)nc21 [compound 77, Nalidixic acid sodium]
IC50 [1]: 20.6 µM
IC50 [2]: 20.5 µM
pAP Fluorogenic Assay IC50 ([3]; DiFMUP substrate, pH 5.3): Inactive
IC50 [4]: 28.2 µM
ALP Fluorogenic Assay IC50 [5]: Inactive
IC50 [7]: 2.8 µM
ALP 5′-AMP Hydrolysis IC50 [8]: Inactive

CCCCCCC(C)(C)c1ccc([C@@H]2C[C@H](O)CC[C@H]2CCCO)c(O)c1 [compound 96, CP-55940]
mPAP 5′-AMP Hydrolysis IC50 ([1]; 1 mM AMP, pH 7.0): Inactive
Normalized inhibition of mPAP, 5′-AMP hydrolysis (in words) [1]: did not inhibit
hPAP 5′-AMP Hydrolysis IC50 ([2]; 400 μM AMP, pH 7.0): Inactive
IC50 ([3]; read-out: pAP Fluorogenic Assay IC50, DiFMUP substrate, pH 5.3): 39.8 µM
IC50 [4]: 31.6 µM
ALP Fluorogenic Assay IC50 [5]: Inactive
IC50 [7]: 15.8 µM
ALP 5′-AMP Hydrolysis IC50 [8]: Inactive

O=c1c(O)c(-c2cc(O)c(O)c(O)c2)oc2cc(O)cc(O)c12 [compound 97, Myricetin]
IC50 [2]: 26.5 µM
pAP Fluorogenic Assay IC50 ([3]; DiFMUP substrate, pH 5.3): Inactive
IC50 [4]: 44.7 µM
ALP Fluorogenic Assay IC50 [5]: Inactive
ALP 5′-AMP Hydrolysis IC50 [8]: Inactive

Nc1nc2c(nc(Sc3ccc(Cl)cc3)n2[C@@H]2O[C@@H]3COP(=O)(O)O[C@H]3[C@H]2O)c(=O)[nH]1 [pCPT-cGMP, 8-(4-chlorophenylthio) cGMP]
Inhibition of mouse secretory PAP in vitro using AMP as substrate (in words) ([1]; pH 7.0): inhibited
Inhibition of human secretory PAP in vitro using AMP as substrate (in words) ([2]; pH 7.0): inhibited
Inhibition of pAP, fluorogenic substrate (in words) [3]: Neither pCPT-cAMP nor pCPT-cGMP inhibited
IC50 ([4]; read-out: IC50 human secretory PAP, fluorogenic substrate): 31.1 µM
Inhibition of ALP, fluorogenic substrate (in words) [5]: Neither pCPT-cAMP nor pCPT-cGMP inhibited
IC50 ([7]; read-out: IC50 mouse secretory PAP, fluorogenic substrate): 49.7 µM
Inhibition of hydrolysis of AMP to adenosine by transmembrane PAP (in words) [9]: inhibited
Inhibition of PTP, fluorogenic substrate (in words) [11]: Neither pCPT-cAMP nor pCPT-cGMP inhibited
